Assay results reported in paper PMC4372064 (ACS Chemical Neuroscience, 2014).
Entries after “also recorded” stand apart in the source; their conditions may differ. Read-outs that look alike come from different tables or passages of the source.

What was measured:
[1] = tested on: rats (tibial-nerve injury model); assay: Tibial-nerve injury; format: in vivo, rat
mice (MES seizure model) = details: ip, (95% CI), cited from earlier work
rat (MES seizure model) = details: po, (95% CI), cited from earlier work
[2] = target: T1, sodium channels in CAD cells (Mus musculus, UniProt Q62205); assay: Whole-cell patch clamp, steady-state fast inactivation, CAD cells; format: cell-based
T1 sequence (Q62205 whole entry): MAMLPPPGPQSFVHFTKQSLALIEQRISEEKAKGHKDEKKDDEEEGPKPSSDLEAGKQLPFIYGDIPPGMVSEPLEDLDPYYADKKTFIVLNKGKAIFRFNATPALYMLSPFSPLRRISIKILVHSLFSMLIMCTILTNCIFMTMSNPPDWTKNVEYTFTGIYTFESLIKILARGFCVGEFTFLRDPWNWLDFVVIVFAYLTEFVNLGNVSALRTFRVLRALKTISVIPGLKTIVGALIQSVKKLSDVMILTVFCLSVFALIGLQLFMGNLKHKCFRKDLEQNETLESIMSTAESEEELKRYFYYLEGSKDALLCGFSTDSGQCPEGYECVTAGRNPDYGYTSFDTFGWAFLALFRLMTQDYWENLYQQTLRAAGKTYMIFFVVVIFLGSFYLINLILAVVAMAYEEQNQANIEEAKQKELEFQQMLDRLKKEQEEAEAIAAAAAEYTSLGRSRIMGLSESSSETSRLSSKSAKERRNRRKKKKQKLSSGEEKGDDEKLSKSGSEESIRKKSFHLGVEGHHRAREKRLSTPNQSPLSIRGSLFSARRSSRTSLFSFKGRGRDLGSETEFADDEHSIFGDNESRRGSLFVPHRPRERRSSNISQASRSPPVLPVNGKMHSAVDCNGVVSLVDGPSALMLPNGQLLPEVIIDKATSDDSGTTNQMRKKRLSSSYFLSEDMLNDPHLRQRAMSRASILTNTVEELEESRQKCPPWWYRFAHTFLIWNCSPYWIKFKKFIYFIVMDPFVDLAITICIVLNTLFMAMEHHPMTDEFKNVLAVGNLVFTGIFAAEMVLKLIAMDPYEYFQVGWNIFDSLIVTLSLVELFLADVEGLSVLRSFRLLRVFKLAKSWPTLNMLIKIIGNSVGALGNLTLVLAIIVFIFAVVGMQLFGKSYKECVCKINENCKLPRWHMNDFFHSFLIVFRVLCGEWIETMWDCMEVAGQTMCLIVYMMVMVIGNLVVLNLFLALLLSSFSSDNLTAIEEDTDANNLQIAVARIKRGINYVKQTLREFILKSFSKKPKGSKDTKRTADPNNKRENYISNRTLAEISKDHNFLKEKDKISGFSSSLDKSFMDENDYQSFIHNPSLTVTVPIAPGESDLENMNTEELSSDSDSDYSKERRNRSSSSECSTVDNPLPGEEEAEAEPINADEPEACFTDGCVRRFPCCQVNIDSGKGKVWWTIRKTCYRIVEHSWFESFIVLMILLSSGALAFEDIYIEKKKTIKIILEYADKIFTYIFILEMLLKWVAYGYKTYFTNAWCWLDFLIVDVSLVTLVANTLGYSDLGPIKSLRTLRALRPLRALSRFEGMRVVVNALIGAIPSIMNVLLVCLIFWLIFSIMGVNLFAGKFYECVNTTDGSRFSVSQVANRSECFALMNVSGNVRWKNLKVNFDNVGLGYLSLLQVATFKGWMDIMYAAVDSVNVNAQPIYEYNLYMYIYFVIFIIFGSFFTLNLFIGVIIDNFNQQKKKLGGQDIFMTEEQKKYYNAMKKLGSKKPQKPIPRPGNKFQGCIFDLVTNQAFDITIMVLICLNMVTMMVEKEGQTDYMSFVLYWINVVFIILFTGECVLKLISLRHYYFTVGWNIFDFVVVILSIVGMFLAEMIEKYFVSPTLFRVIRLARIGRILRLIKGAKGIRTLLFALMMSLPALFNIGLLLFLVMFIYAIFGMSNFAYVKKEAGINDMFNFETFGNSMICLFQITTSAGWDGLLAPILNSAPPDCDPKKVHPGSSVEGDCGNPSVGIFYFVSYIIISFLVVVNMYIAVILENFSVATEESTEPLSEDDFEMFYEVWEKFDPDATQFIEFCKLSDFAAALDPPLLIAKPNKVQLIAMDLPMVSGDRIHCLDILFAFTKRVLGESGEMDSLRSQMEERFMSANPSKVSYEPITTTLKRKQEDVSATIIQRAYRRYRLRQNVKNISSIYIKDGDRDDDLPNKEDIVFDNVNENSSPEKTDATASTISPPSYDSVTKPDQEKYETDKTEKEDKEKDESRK
How it was run: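 CAD cells were recorded by whole-cell clamp at room temperature, with 3 s between pulses. Steady-state fast inactivation was induced by a previously described protocol. Test compound was applied at 10 μM (10–200 μM for one compound) versus 0.1% DMSO control. Each recording was fitted to a Boltzmann function to give V1/2 and slope k, which were averaged (mean ±SEM). Cells numbered 3–7 per condition, compared by Student's t test or one-way ANOVA.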

[3] = tested on: Na+ currents in CAD cells; assay: Whole-cell patch clamp, frequency; format: cell-based, mouse; details: 100 μM
How it was run: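 Whole-cell voltage clamp was done at room temperature on CAD cells (Ham's F12/DMEM, 10% FBS, 1% pen/strep, 37 °C, 5% CO2, passaged 1:5 every 3–5 days). Criteria were access resistance <3 MΩ and −P/4 leak subtraction. Cells were held at −80 mV and given 20 ms pulses to −10 mV at 10 Hz. Peak currents were compared with the first pulse against 0.1% DMSO control, with test compound at 10 or 100 μM.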

[4] = tested on: voltage-gated sodium channels in rat embryonic cortical neurons; assay: Whole-cell patch clamp, inactivation protocol, rat embryonic cortical neurons; format: cell-based; details: 10 μM
[5] = tested on: voltage-gated sodium channels in rat embryonic cortical neurons; format: cell-based; details: 10 μM
[6] = tested on: voltage-gated sodium channels in rat embryonic cortical neurons; assay: Whole-cell patch clamp, steady-state activation, rat embryonic cortical neurons; format: cell-based; details: 10 μM
scMet seizure model = details: cited from earlier work
[7] = tested on: mice (6 Hz psychomotor seizure model); details: ip, 32 mA, [time of peak effect, h], (95% CI); cited from earlier work
[8] = tested on: rat (behavioral toxicity); details: po, h]; cited from earlier work
[9] = tested on: mice (formalin pain model); details: 8 mg/kg; cited from earlier work
[10] = target: T1, sodium channels in CAD cells; details: cited from earlier work
[11] = tested on: Na+ currents in CAD cells; details: 100 μM; cited from earlier work

NC(=O)N1c2ccccc2C=Cc2ccccc21 [carbamazepine]
effect on tactile hypersensitivity (in words) ([1]; TNI, 65 mg/kg, ip): ineffective

O=C1NC(=O)C(c2ccccc2)(c2ccccc2)N1 [phenytoin]
MES, ED50 (mice (MES seizure model); [time of peak effect, h]): 9.5 mg/kg | MES, ED50 (rat (MES seizure model); [time of peak effect, h]): 30 mg/kg

C[C@H](NCc1ccc(OCc2cccc(F)c2)cc1)C(N)=O [(S)-3, (S)-2-(4′-((3″-fluoro)benzyloxy)benzyl)aminopropionamide]
effect on mechanical/tactile hypersensitivity (in words) ([1]; TNI day 14, single ip administration, 10 mg/kg): no effect; also recorded: without effect | effect on VGSC fast inactivation [2]: promoted fast inactivation of VGSCs | hyperpolarizing shift in V1/2 of fast inactivation vs control (maximum) ([2]; 200 μM): ~21.6 mV | inhibition of Na+ current, frequency (use)-dependence [3]: ~13% | effect on sodium channel inactivation (in words) [4]: neither parent compound affected inactivation | effect on steady-state fast inactivation (in words) [5]: neither (R)-2 nor (S)-3 affected fast inactivation | effect on steady-state activation of VGSCs (in words) [6]: neither 10 μM (R)-2 nor 10 μM (S)-3 affected the steady-state activation | MES, ED50 (mice (MES seizure model)): 4.1 (3.0–5.5) mg/kg | MES, ED50 (rat (MES seizure model)): 12 (10–14) mg/kg | scMet ED50 (scMet seizure model): 27 mg/kg

COC[C@@H](NC(C)=O)C(=O)NCc1ccccc1 [(R)-2, (R)-N-benzyl 2-N-acetamido-3-methoxypropionamide]
reversal of tactile hypersensitivity (% of preinjury values) ([1]; TNI day 14, 10 mg/kg ip, 1 h after administration): ~72% | effect on sodium channel inactivation (in words) [4]: neither parent compound affected inactivation | effect on steady-state fast inactivation (in words) [5]: neither (R)-2 nor (S)-3 affected fast inactivation | effect on steady-state activation of VGSCs (in words) [6]: neither 10 μM (R)-2 nor 10 μM (S)-3 affected the steady-state activation | 6 Hz ED50 [7]: 10 mg/kg | MES, ED50 (rat (MES seizure model); [time of peak effect, h]): 3.9 mg/kg | Tox, TD50 (behavioral toxicity) [8]: >500 [0.5] mg/kg | activity in the second (inflammation) phase of the formalin model [9]: effective | effect on sodium channel fast inactivation [10]: did not | reduction of Na+ currents, frequency (use)-dependence [11]: ~8.8%
